Reference: article PMC10262780 (Nature structural & molecular biology, 2022)
Square brackets hold non-standard residues; d marks the D form. Ends that are not written are not given here. * marks the point of attachment. FITC = O=C1OC2(c3ccc(O)cc3Oc3cc(O)ccc32)c2ccc(NC(=S)*)cc21; pS = N[C@@H](COP(=O)(O)O)C(=O)O

Assays:
[1] = molecular target: human Retinoblastoma protein AB domain with a stabilizing loop deletion (372-787Δ582-642) (human) (UniProt P06400); experiment: fluorescence polarisation
[2] = molecular target: T1, Rb (human Retinoblastoma protein AB domain) (Homo sapiens, UniProt P06400, DEL582-642); experiment: Isothermal titration calorimetry; assay type: binding; conditions: ITC
T1 sequence (P06400 with tags, fused parts or gaps DEL582-642): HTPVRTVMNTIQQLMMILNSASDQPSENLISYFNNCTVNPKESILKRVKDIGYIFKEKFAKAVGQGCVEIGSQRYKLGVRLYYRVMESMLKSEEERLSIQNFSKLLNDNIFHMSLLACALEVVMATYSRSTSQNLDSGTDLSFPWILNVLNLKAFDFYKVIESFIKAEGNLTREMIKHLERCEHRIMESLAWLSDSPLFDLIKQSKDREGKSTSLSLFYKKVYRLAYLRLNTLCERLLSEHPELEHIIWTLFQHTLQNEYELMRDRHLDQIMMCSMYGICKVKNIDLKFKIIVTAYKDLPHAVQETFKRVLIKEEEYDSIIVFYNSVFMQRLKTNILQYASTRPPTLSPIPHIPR
Procedure, shortened: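 Human Rb AB domain (residues 372–787, loop 582–642 deleted), expressed in E. coli, in the cell at 5–30 µM. Peptide/protein titrant in the syringe at 50–300 µM. Cell and syringe samples co-dialysed 48 h at 4 °C in 20 mM sodium phosphate pH 7.0, 200 mM NaCl, 5 mM 2-mercaptoethanol, then degassed. Run at 20.0 °C unless stated, also 10–30 °C. 28 × 10-µl or 13 × 3-µl injections; enthalpy per mole of injectant fitted to a single-site model.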

[3] = molecular target: T2, human Retinoblastoma protein AB domain with a stabilizing loop deletion (372-787Δ582-642) (human, UniProt P06400 372-787, Δ582–642); experiment: ITC
T2 sequence (looked up): T1 sequence (P06400 with tags, fused parts or gaps DEL582-642)

[4] = molecular target: T2, human Retinoblastoma protein AB domain …; experiment: fluorescence polarisation
[5] = molecular target: T2, human Retinoblastoma protein AB domain …; experiment: fluorescence polarisation + ITC
DNA = conditions: Oct-1 binding to DNA; cited from earlier work
[6] = molecular target: T2, human Retinoblastoma protein AB domain …; experiment: fluorescence polarisation; remark: listed apart in the source
[7] = molecular target: T3, Rb (human Retinoblastoma protein AB domain, 372–787Δ582–642) (Homo sapiens, UniProt P06400, DEL582-642); experiment: Fluorescence polarization direct titration of FITC-labelled constructs with Rb; assay type: binding
T3 sequence (P06400 with tags, fused parts or gaps DEL582-642): T1 sequence (P06400 with tags, fused parts or gaps DEL582-642)

[8] = molecular target: T1, Rb (human Retinoblastoma protein AB domain); experiment: E2F competition; assay type: binding; conditions: MBP fusion protein, competition experiment
[9] = from direct titration KD values

## Hum-2–2x: tandem repeat of the Hum-2 (HAdV40) linker between the HAdV5 E1AE2F and E1A_(LxCxE) motifs, MBP fusion
[1]
  KD/KD,E1AWT: 1.1

## 116-VPEVIDLTCHEAGFPP-131 [E1ALxCxE]
[2]; 20 mM Sodium Phosphate pH 7.0, 200 mM NaCl, 5mM 2-mercapto ethanol, 20 °C
  thermodynamic origin of binding to Rb: enthalpically driven

## SPSLDQDDYLWGLEAGEGISDLFD [Human E2F2 peptide (404-427)]
[3]
  binding result: binds

## {FITC}-VPEVIDLTCHEAGFPP [FITC-labelled E1A_(LxCxE) peptide (HAdV5 E1A 116-131)]
[4]
  binding result: binds

## VPEVIDLTCHEAGFPP[pS]DDEDEEG [E1A_(LxCxE-ACP) peptide (HAdV5 E1A 116-139, phosphorylated at Ser132)]
[5]
  fold increase in binding affinity over E1A_(LxCxE): 5 fold

B1: FITC-labelled E1AΔE (domain or fragment)
chain: SHFEPPTAAAADLDVTAPEDPNEEAVSQIFPDSVMLAVQEGIDLLTFPPAPGSPEPPHLSRQPEQPEQRALGPVSMPNLVPEVIDLTCHEAGFPPSDDEDEEGEEFVLDY
modifications: FITC (fluorescein 5-isothiocyanate) on the N-terminus
[4]
  binding result: binds

B2: Oct-1: POU domain activator Oct-1 binding to DNA (protein, UniProt P14859 1-743, looked up)
POU domain, class 2, …: MNNPSETSKPSMESGDGNTGTQTNGLDFQKQPVPVGGAISTAQAQAFLGHLHQVQLAGTSLQAAAQSLNVQSKSNEESGDSQQPSQPSQQPSVQAAIPQTQLMLAGGQITGLTLTPAQQQLLLQQAQAQAQLLAAAVQQHSASQQHSAAGATISASAATPMTQIPLSQPIQIAQDLQQLQQLQQQNLNLQQFVLVHPTTNLQPAQFIISQTPQGQQGLLQAQNLLTQLPQQSQANLLQSQPSITLTSQPATPTRTIAATPIQTLPQSQSTPKRIDTPSLEEPSDLEELEQFAKTFKQRRIKLGFTQGDVGLAMGKLYGNDFSQTTISRFEALNLSFKNMCKLKPLLEKWLNDAENLSSDSSLSSPSALNSPGIEGLSRRRKKRTSIETNIRVALEKSFLENQKPTSEEITMIADQLNMEKEVIRVWFCNRRQKEKRINPPSSGGTSSSPIKAIFPSPTSLVATTPSLVTSSAATTLTVSPVLPLTSAAVTNLSVTGTSDTTSNNTATVISTAPPASSAVTSPSLSPSPSASASTSEASSASETSTTQTTSTPLSSPLGTSQVMVTASGLQTAAAAALQGAAQLPANASLAAMAAAAGLNPSLMAPSQFAAGGALLSLNPGTLSGALSPALMSNSTLATIQALASGGSLPITSLDATGNLVFANAGGAPNIVTAPLFLNPQNLSLLTSNPVSLVSAAAASAGNSAPVASLHATSTSAESIQNSLFTVASASGAASTTTTASKAQ
DNA
  Kd: 0.071 nM
  affinity enhancement by tethering: 2100 fold

B3: FITC-labelled E1AΔL (domain or fragment)
chain: SHFEPPTLHELYDLDVTAPEDPNEEAVSQIFPDSVMLAVQEGIDLLTFPPAPGSPEPPHLSRQPEQPEQRALGPVSMPNLVPEVIDAAAAAGFPPSDDEDEEGEEFVLDY
modifications: FITC (fluorescein 5-isothiocyanate) on the N-terminus
[4]
  binding result: binds

B4: E1AΔL: E1AWT variant with LxCxE motif mutated to poly-alanine (122-LTCHE-126Δ122-AAAA-125) (protein)
chain: B3 chain
modifications: left off: MBP, end not stated, cleaved
[2]; Rb in cell, peptide/protein as titrant
  heat behaviour of binding to Rb (exothermic/endothermic): endothermic

B5: MBP-E1AWT (uncleaved MBP fusion of HAdV5 E1A 36-146) (domain or fragment)
chain: SHFEPPTLHELYDLDVTAPEDPNEEAVSQIFPDSVMLAVQEGIDLLTFPPAPGSPEPPHLSRQPEQPEQRALGPVSMPNLVPEVIDLTCHEAGFPPSDDEDEEGEEFVLDY
[6]
  Kd: 0.075 ± 0.017 nM

B6: E1AWT: adenovirus serotype 5 (HAdV5) Early 1A protein fragment (36–146), minimal Rb binding region (protein)
chain: B5 chain
modifications: left off: MBP, end not stated, cleaved
[7]; Ceff=(KD,E2F*KD,LxCxE)/KD
  Ceff obtained from the affinities of the construct and the isolated motifs: 0.52 ± 0.09 mM
[7]; binding to Rb
  total ΔGBINDING: -14.24 kcal/mol
[7]; [9]
  affinity enhancement compared to E2F2: 40 fold
  affinity enhancement compared to the individual E1A SLiMs: 4000 fold

B7: MBP-E1AWT: uncleaved MBP fusion protein of E1AWT (protein)
chain: B5 chain
modifications: left off: MBP, end not stated, kept
[8]
  binding affinity compared with cleaved E1AWT: same binding affinity as cleaved E1AWT
